Results as given in article PMC3143253 (Journal of molecular biology, 2011).
“Also recorded” adds a separate entry of the source. One block for each compound: values may come before it. No end group written: not given here. *: point of attachment. X1 = CN(C)c1ccc2c(-c3ccc(N4C(=O)CC(*)C4=O)cc3C(=O)[O-])c3ccc(N(C)C)cc3[o+]c2c1

Tests used:
[1] = system: D/A-CaM (donor/acceptor-labeled CaM); assay: FRET measurements using D/A-CaM; type: binding; conditions: compared with CaMKII-derived peptide; calcium-containing buffer, pH 7.4
[2] = molecular target: CaM (I-CaM, IAEDANS-labeled CaM-K75C) (Homo sapiens, UniProt P0DP23, K76C); assay: I-CaM fluorescence titration of water-soluble peptides; type: binding; conditions: 0.1 mM CaCl2 versus 0.3 mM EDTA
Solubility = type: physicochemical
[3] = system: 15N-labeled Ca^2+-loaded CaM; assay: 1H,15N-HSQC NMR titration of 15N-labeled CaM; type: binding; conditions: Ca^2+-CaM, 310 K
CaM [4] = molecular target: T1, CaM (Homo sapiens, UniProt P0DP23); assay: Isothermal titration calorimetry; type: binding; conditions: 10 mM MOPS, 2 mM CaCl2, 100 mM NaCl, pH 7.4, 30 °C
[5] = Far-UV CD spectroscopy in liposomes; type: physicochemical; conditions: 1 mM MOPS, pH 7.4, 20 °C
Method in brief: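 CLS reconstituted into large unilamellar vesicles (extruded, 400-nm filter) at about 10 μM in 1 mM MOPS, pH 7.4. Far-UV spectra (190–260 nm) were taken in a 0.1-cm cuvette at 20 °C with 0.2 nm steps and 10 scans each, corrected against empty liposomes. CLS content was measured by Trp emission after dissolving in 2% SDS, against a standard curve.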

Collisional fluorescence = type: binding; conditions: pH 7.4
CaM [6] = molecular target: T1, CaM; assay: Overall affinity of CaM for L-selectin cytoplasmic domain; type: binding; conditions: phosphatidylserine content mimics that in the inner leaflet of the cell plasma membrane
I-CaM = I-CaM (Homo sapiens, UniProt P0DP23, K76C); assay: I-CaM titration to CLS liposomes, Trp315 to IAEDANS energy transfer; type: binding
Method in brief: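 Unlabelled CLS (30 nM) in liposomes was titrated with IAEDANS-labelled cysteine-mutant CaM. Its concentration came from IAEDANS absorbance. Buffer was 10 mM MOPS, 100 mM NaCl, pH 7.4, with 0.3 mM EDTA or 1 mM CaCl2, at 20 °C. Excitation was 295 nm, and Trp quenching was read at 333 nm. Spectra were averaged over 3 scans and corrected with empty liposomes. Kd came from a hyperbolic fit.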

CaM [7] = molecular target: T1, CaM; assay: CaM titration to TMR-CLS liposomes, TMR fluorescence; type: binding; conditions: pH 7.4; for association with CaM in 15% POPS liposomes: 15% POPS / 85% POPC liposomes, absence and presence of calcium
[8] = cited from earlier work

N (stoichiometry of binding) (CaM [4]; ARR18 316 μM in 10 μl increments into 27.6 μM CaM, one-site model): 0.92±0.05 | ΔH (enthalpy change per mole of ligand) (CaM [4]; ARR18 316 μM into 27.6 μM CaM, one-site model): -0.77 ± 0.07 kcal/mol | ΔS (entropy change) (CaM [4]; derived from Ka and ΔH): 21.7 cal/mol·K
Compound: ARRLKKGKKSKRSMNDPY [ARR18]
conformation of bound CaM [1]: much more extended conformation | effect of calcium on association with CaM [2]: calcium does not influence the association of CaM with ARR18 | solubility in water / aqueous solutions (Solubility): soluble in water up to millimolar concentration | CaM lobes bound ([3]; 10 mM MOPS, 100 mM NaCl, 5 mM CaCl2, pH 6.3): binds to both the N- and C-lobes of Ca^2+-CaM | nature of the binary complex ([3]; saturating concentrations of ARR18, pH 6.3): dynamic and exist as an ensemble of interconverting conformers

solubility in water / aqueous solutions (Solubility): not soluble in aqueous solutions | effect of calcium on interaction with CaM (I-CaM; CLS in POPC liposomes, CaCl2 versus EDTA): independent of calcium ion | association with CaM in 15% POPS liposomes (CaM [7]): does not associate
Compound: KLDKSFSMIKEGDYNPLFIPVAVMVTAFSGLAFIIWLARRLKKGKKSKRSMNDPY [CLS]
secondary structure by CD ([5]; POPC and 15% POPS liposomes, minima at 208 and 222 nm): characteristic of the α-helical secondary structure | α-helical content in 15% POPS versus POPC liposome ([5]; ellipticity at 222 nm): less α-helical secondary structure in the 15% POPS liposome than in the POPC liposome | location of cytoplasmic domain relative to membrane surface (Collisional fluorescence; POPC liposomes with 0–15% POPS, 20 °C): located closer to the surface of membranes that have higher concentrations of negatively charged lipids | interaction with CaM (summary) (CaM [6]): undetectable; also recorded: fails to bind | quenching of Trp315 fluorescence by I-CaM (I-CaM; unlabeled CLS in 15% POPS liposomes, pH 7.4): did not produce a significant quenching of Trp315 fluorescence

Compound: KLDKSFSMIKEGDYNPLFIPVAVMVTAFSGLAFIIWLARRLKKGKKSKRC(X1)MNDPY [TMR-CLS]
effect of NaNO3 on TMR fluorescence (15% POPS versus POPC liposomes) (Collisional fluorescence; 150 mM NaI, increasing NaNO3, 10 mM MOPS, ex 542 nm, em 575 nm): quenched more significantly in 15% POPS liposomes compared to POPC liposomes | association with CaM in 15% POPS liposomes (CaM [7]): does not bind | change in TMR fluorescence emission on addition of CaM (CaM [7]; 15% POPS liposomes, up to 10 μM CaM, 10 mM MOPS, 100 mM NaCl, 1 mM EDTA or 0.1 mM CaCl2): little change in TMR fluorescence emission

Compound: NCCCCCCNS(=O)(=O)c1cccc2c(Cl)cccc12 [W-7]
membrane binding and surface potential [8]: directly bind to membrane and alter the electrostatic surface potential
